Assays:
HT29 xenograft tumors = assay: In vivo tumor uptake of GNRs, gold content by ICP-MS; set-up: species or system mice; conditions: CA074 10 mg/kg i.p., peptide GNR 8 OD i.v., 24 hr
In short: (§1)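 Male athymic Swiss nude mice carried bilateral subcutaneous HT29, HCT116 and DLD1 xenografts (1×10^6 cells in PBS). At 7–8 mm tumors, mice were randomized, n=4/group. CA074 10 mg/kg i.p. daily; 100 μL of 8 OD GNR i.v. by tail vein on day 3 of CA074. At 24 hr, tumors and organs were harvested, weighed, lyophilized and digested in aqua regia. Gold by ICP-MS per gram dry tissue; mean ± SEM, unpaired two-tailed t-test.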

HT29 = assay: In vitro uptake of GNRs, gold content by ICP-MS; type: cell-based, Human; conditions: 10 μM CA074 for 12 hr, then peptide GNR 24 hr
In short: (§2)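 Cells in 10% FBS medium (HT29 McCoy's, MDA MB231 DMEM, PANC1 RPMI 1640) at 37 °C, 5% CO2. At 70% confluence: 10 μM CA074 for 12 hr, then 0.05 OD GNR in serum-free medium for 24 hr. Cells washed, trypsinized, pelleted, dried at 56 °C and digested in aqua regia (60 °C, 4 hr). Gold measured by ICP-MS against gold standards, normalized to cell count; mean ± SEM.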

PANC1 = assay: In vitro uptake of GNRs, gold content by ICP-MS; type: cell-based, Human; conditions: 10 μM CA074 for 12 hr, then peptide GNR 24 hr
In short: as §2

HCT116 xenograft tumors = assay: In vivo tumor uptake of GNRs, gold content by ICP-MS; set-up: species or system mice; conditions: CA074 10 mg/kg i.p., peptide GNR 8 OD i.v., 24 hr
In short: as §1

MDAMB231 = assay: In vitro uptake of GNRs, gold content by ICP-MS; type: cell-based, Human; conditions: 10 μM CA074 for 12 hr, then peptide GNR 24 hr
In short: as §2

Cathepsin B = Cathepsin B (Homo sapiens, UniProt P07858); assay: Cathepsin B-mediated hydrolysis of peptide constructs followed by HPLC; type: biochemical; conditions: Cathepsin B 1.34 × 10^−13 M, 25 °C, least-squares regression
In short: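 Substrate at 1·10^-7 M with cathepsin B (1.34·10^-13 M, activated by 1 mM DTT) in 50 mM sodium citrate pH 6.0, 1 mL, filter-sterilized, held dark at 25 °C. Repeated reversed-phase HPLC injections ran over ≥6× reaction half-life; UV detection at 220 nm. Percentage substrate remaining came from peak area versus known injected amount. Pseudo-first-order half-life given as mean ± SD; ≥3 repeats.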

Row | Compound | effect of inhibitor on peptide GNR uptake by xenograft tumors (ICP-MS) (HT29 xenograft tumors) | change in peptide GNR uptake (ICP-MS) with CA074 compared to peptide GNRs alone (HT29) | change in peptide GNR uptake (ICP-MS) with CA074 compared to peptide GNRs alone (PANC1) | effect of inhibitor on peptide GNR uptake by xenograft tumors (ICP-MS) (HCT116 xenograft tumors) | change in peptide GNR uptake (ICP-MS) with CA074 compared to peptide GNRs alone (MDAMB231) | degradation reaction half-life (t½) relative to native GFGFVG peptide (Cathepsin B)
1 | CCCNC(=O)[C@H]1O[C@@H]1C(=O)N[C@H](C(=O)N1CCC[C@H]1C(=O)O)[C@@H](C)CC [CA074] | abrogates the increased uptake | two-fold reduction | two-fold reduction | abrogates the increased uptake | two-fold reduction | 
2 | MeO-PEG20k-GFGFVG [PEGylated GFGFVG] |  |  |  |  |  | nearly three-fold
3 | MeO-PEG20k-GGFGFVGGR9WC |  |  |  |  |  | about three-fold higher

Reference: paper PMC10032210 (Biomaterials, 2022)
